The target of assay [1] is T1, Tubulin (Homo sapiens) (UniProt P68371+Q9H4B7+P0DPH7+P68366+Q13509+Q71U36+P04350+Q3ZCM7+P07437+P68363+Q9BQE3+Q6PEY2+Q13885+Q9BVA1+Q9BUF5). In words: Displacement of [3H]-colchicine from biotin-labeled tubulin (unknown origin) at 1 uM after 2 hrs by scintillation proximity assay relative to control. The format is protein-complex assay.
Assay [2] addresses T1, Tubulin (Homo sapiens). In words: Displacement of [3H]-colchicine from biotin-labeled tubulin (unknown origin) at 5 uM after 2 hrs by scintillation proximity assay relative to control. The format is protein-complex assay. In general terms: In a radioligand displacement assay an active substance lowers the binding of a labelled ligand.
A further assay addresses Tubulin. In words: Displacement of [3H]-colchicine from biotin-labeled tubulin (unknown origin) after 2 hrs by scintillation proximity assay. The format is protein-complex assay, Homo sapiens.
The subject of assay [3] is HUVEC. In words: Induction of vascular disrupting activity in HUVEC assessed as VEGF-induced tube formation at 1000 nM after 4 hrs by microscopic analysis. The format is functional, cell-based. The following applies: Homo sapiens. In short, it runs like this: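 HUVECs plated at 2×10^4 cells/well on Matrigel in 20% FBS M199 with 20 ng/mL VEGF; capillaries formed over 4 h before compound or DMSO vehicle added. Imaged at addition and 4 h later; capillary tube networks counted manually under microscope (100×). Expressed relative to vehicle; mean ± SD of three separate experiments.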

The subject of the next assay is HT-29. Briefly: Cytotoxicity against human HT-29 cells assessed as growth inhibition after 72 hrs by methylene blue staining-based assay. The format is functional, cell-based. To be noted: HT-29, 72 h.
For assay [4], the system named is HUVEC. In words: Induction of vascular disrupting activity in HUVEC assessed as VEGF-induced tube formation at 100 to 1000 nM after 4 hrs by microscopic analysis. The format is functional, cell-based. To be noted: Homo sapiens.
Assay [5] can be described thus: Cytotoxicity against human H460 cells assessed as growth inhibition after 72 hrs by methylene blue staining-based assay. The following applies: NCI-H460, 72 h. The format is functional, cell-based.
Assay [6] is described as follows: Inhibition of bovine brain MAP-rich tubulin polymerization measured every 30 secs for 30 mins by turbidometric method. Further details: species or system Bos taurus.
Assay [7] deals with KB. Briefly: Cytotoxicity against human KB cells assessed as growth inhibition after 72 hrs by methylene blue staining-based assay. The format is functional, cell-based.
A short description of assay [8]: Cytotoxicity against human KB-S15 cells overexpressing P-gp170/MDR assessed as growth inhibition after 72 hrs by methylene blue staining-based assay. The format is functional, cell-based. To be noted: KB-S15, 72 h.
For the next assay, the system named is MKN-45. Briefly: Cytotoxicity against human MKN45 cells assessed as growth inhibition after 72 hrs by methylene blue staining-based assay. The format is functional, cell-based. The following applies: MKN-45, 72 h.
Assay [9] in a line: Cytotoxicity against human KB-7d cells overexpressing MRP assessed as growth inhibition after 72 hrs by methylene blue staining-based assay. The format is functional, cell-based. The following applies: KB7D.
Assay [10] can be described thus: Cytotoxicity against human KB-VIN10 cells overexpressing P-gp170/MDR assessed as growth inhibition after 72 hrs by methylene blue staining-based assay. The format is functional, cell-based. The following applies: KB-VIN10, 72 h.
The test system of assay [11] is KB. In words: Induction of microtubule depolymerization in human KB cells at 1 uM after 6 hrs by immunofluorescence microscopic analysis. The format is cell-based. Put shortly:
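KB cells on coverslips exposed to compound for 6 h; fixed in MeOH/Me2CO (1:1) at -20 °C for 1 h, blocked with 5% skim milk in PBS for 1 h, then anti-α-tubulin monoclonal (1:500) for 2 h and FITC-conjugated secondary (1:200) for 1 h at room temperature. Microtubule network viewed by fluorescence microscopy.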

The results in this text go back to ChEMBL document CHEMBL2440102, “Furanylazaindoles: potent anticancer agents in vitro and in vivo” (J Med Chem, 2013).

Usually inhibition stands for the share of the control response that was lost under treatment. A low value points to little suppression. Usually pKi stands for −log10 of the Ki, conventionally taken in molar units. A higher pKi goes with a low Ki. What is called pIC50 is the negative decadic logarithm of the IC50, by convention in mol/L.

pIC50, pKi: −log10 of the molar value. Active and inactive are the calls of the source. The rule behind the calls is not given here.

`COc1ccc(S(=O)(=O)n2ccc3ccnc(-c4ccco4)c32)cc1`: the inhibition came out at 63% on Tubulin (Homo sapiens) [1] and 81% on Tubulin (Homo sapiens) [2]. Also, the negative-log Ki (pKi) at Tubulin was 6.42.

Turning to `COc1ccc(S(=O)(=O)n2ccc3ccnc(-c4ccc(C(F)(F)F)cc4)c32)cc1`, the values for the inhibition on Tubulin (Homo sapiens) [1] and at Tubulin (Homo sapiens) [2] were 35% and 65%, respectively.

As to `COc1ccc(S(=O)(=O)n2ccc3ccnc(-c4ccc(Cl)cc4)c32)cc1`, the figures for the inhibition on Tubulin (Homo sapiens) [1] and on Tubulin (Homo sapiens) [2] were 41% and 72%, respectively.

On to `COc1ccc(S(=O)(=O)n2ccc3ccnc(-c4ccc(N(C)C)cc4)c32)cc1`, for which the inhibition on Tubulin (Homo sapiens) [1] was 41%; at Tubulin (Homo sapiens) [2] it was 74%.

As to `COc1ccc(S(=O)(=O)n2ccc3ccnc(-c4ccc([N+](=O)[O-])cc4)c32)cc1`, the inhibition on Tubulin (Homo sapiens) [1] was found to be 21%; at Tubulin (Homo sapiens) [2], 46%.

In the case of `COc1ccc(S(=O)(=O)n2ccc3ccnc(-c4ccccc4)c32)cc1`, the inhibition on Tubulin (Homo sapiens) [1] was determined as 42%; on Tubulin (Homo sapiens) [2], 63%.

With `COc1ccc(S(=O)(=O)n2ccc3ccnc(-c4cccs4)c32)cc1`, the results for the inhibition on Tubulin (Homo sapiens) [1] and on Tubulin (Homo sapiens) [2] were 30% and 70%, respectively.

`COc1ccc(S(=O)(=O)n2ccc3ccnc(-c4ccncc4)c32)cc1`: the inhibition stood at 35% at Tubulin (Homo sapiens) [1] and 59% at Tubulin (Homo sapiens) [2].

As for `O=c1[nH]cc(F)c(=O)[nH]1`, the result with HUVEC [3] was inactive.

As for `COc1ccc(S(=O)(=O)Nc2cccnc2Nc2ccc(O)cc2)cc1` [ABT-751], the pIC50 in the assay with HT-29 was 6.47; in assay [5], 6.66; in assay [6], 5.48; in the assay with KB [7], 6.60; in [8], 6.69; with MKN-45, 6.78. Moreover, the pIC50 is 6.69 in assay [9] and 6.64 in assay [10]. Moreover, the outcome in the assay on HUVEC [4] was Active. Also, the pKi on Tubulin is 5.82.

As to `COc1cc2c(c(OC)c1OC)-c1ccc(OC)c(=O)cc1[C@@H](NC(C)=O)CC2` [COLCHICINE], the pIC50 with HT-29 was 7.82; in assay [5], 7.70; in assay [8], 7.45; in the assay with MKN-45, 7.94; in assay [9] it was 7.29; in assay [10], 6.91. For the same molecule, the result in the assay with KB [11] was Active.

Regarding `COc1ccc(/C=C\c2cc(OC)c(OC)c(OC)c2)cc1O` [COMBRETASTATIN A4], the pIC50 in assay [6] is 5.68.

`COc1cc([C@@H]2c3cc4c(cc3[C@@H](O[C@@H]3O[C@@H]5CO[C@@H](C)O[C@H]5[C@H](O)[C@H]3O)[C@H]3COC(=O)[C@H]23)OCO4)cc(OC)c1O` [ETOPOSIDE]: the results for the pIC50 in assay [8], in assay [9] and in [10] were 5.46, 4.27 and 4.64, respectively.

As to `CC(=O)O[C@H]1C(=O)[C@@]2(C)[C@H]([C@H](OC(=O)c3ccccc3)[C@]3(O)C[C@H](OC(=O)[C@H](O)[C@@H](NC(=O)c4ccccc4)c4ccccc4)C(C)=C1C3(C)C)[C@]1(OC(C)=O)CO[C@@H]1C[C@@H]2O` [PACLITAXEL], the result with KB [11] was inactive. The figures for the pIC50 (in the assay on KB [7]; in [9]) were 8.39 and 8.10, respectively.

Regarding `CC[C@]1(O)C[C@H]2CN(CCc3c([nH]c4ccccc34)[C@@](C(=O)OC)(c3cc4c(cc3OC)N(C=O)[C@H]3[C@@](O)(C(=O)OC)[C@H](OC(C)=O)[C@]5(CC)C=CCN6CC[C@]43[C@@H]65)C2)C1` [VINCRISTINE], the pIC50 was 9.22 with KB [7] and 8.92 in [9].
